This passage reports IC50, Inhibition and inhibition results from ChEMBL document CHEMBL1135769, “Design, synthesis, and biological evaluation of aryloxyethyl thiocyanate derivatives against Trypanosoma cruzi” (J Med Chem, 2002).

Structures are written as SMILES.

Broadly, the IC50 is the point on the concentration scale where inhibition reaches its midpoint. A word on the Inhibition: it is the percentage by which the read-out fell short of the control. Lower therefore signals a weak effect. Broadly, the inhibition is the relative decrease from the control value, in per cent. A higher inhibition goes with a strong effect.

Assay [1] deals with Trypanosoma cruzi. Kind of assay: Antiproliferative activity against epimastigote form of Trypanosoma cruzi. Type of assay: functional, organism-based. The method in brief:
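Y-strain epimastigotes grown at 28 °C in brain-heart infusion (37 g/L) with hemin chlorohydrate (20 mg/L) and 10% newborn calf serum. Inoculum was (2-3) × 10^6 cells/mL. Compounds were tested at 1, 10, 50 and 100 µg/mL, each in quadruplicate, with at most 1% ethanol. Growth was read as A600. Percent inhibition came from the absorbance change from start to end versus controls, and IC50 was estimated by linear and polynomial regression.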

In assay [2] the test system is Trypanosoma cruzi. Kind of assay: Antiparasitic activity against amastigote form of Trypanosoma cruzi.
Assay [3] deals with Trypanosoma cruzi. The assay can be described thus: Inhibition of growth of uM. Type of assay: functional. The method in brief:
(§1)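 Epimastigotes (Y strain) were cultured at 28 °C in brain-heart infusion medium with hemin and 10% newborn calf serum, starting at (2-3) × 10^6 cells/mL, with at most 1% ethanol vehicle. Culture density was followed by absorbance at 600 nm. Percent growth inhibition = 100 − (ΔA drug-treated × 100 / ΔA control), where ΔA is the change from start to end of the experiment.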

Assay [4] deals with Trypanosoma cruzi. Kind of assay: Inhibition against Trypanosoma cruzi at a concentration of 70 uM. The assay is classed as functional. The method in brief: as §1
The test system of assay [5] is Trypanosoma cruzi. Kind of assay: (§2) Percent Inhibition of growth of uM. Type of assay: functional. The method in brief: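 Y-strain T. cruzi epimastigotes grown at 28 °C in brain-heart infusion (37 g/L) with hemin (20 mg/L) and 10% newborn calf serum. Start inoculum (2-3) × 10^6 cells/mL. Four concentrations (1, 10, 50, 100 µg/mL), each in quadruplicate, with at most 1% ethanol. Growth read as A600 at start and end; percent inhibition taken against untreated cultures. IC50 estimated by linear and polynomial regression.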

Assay [6] has as its system Trypanosoma cruzi. Kind of assay: Percent Inhibition of multiplication of Trypanosoma cruzi. The assay is classed as functional. The method in brief: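 Intracellular assay in L6E9 myoblasts irradiated with 2000 rad, seeded at 1.2 × 10^7 cells/flask in DMEM with 20% FCS and held 24 h at 35 °C. Cells infected 2 h with 5 × 10^7 Y-strain trypomastigotes/flask, then washed. Drugs added at several concentrations with 1.0 µCi [5,6-3H]uracil for 72 h. Percent inhibition of uracil uptake from mean cpm versus infected untreated cells. Host-cell toxicity checked by phase-contrast microscopy.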

Assay [7] deals with Trypanosoma cruzi. Kind of assay: Inhibitory activity towards Trypanosoma cruzi.
The test system of assay [8] is Trypanosoma cruzi. The description is as §2. The assay is classed as functional. The method, boiled down: as §1
The source holds these as a separate data set.

In the case of `N#CSCCOc1ccc([S+]([O-])c2ccccc2)cc1` (stereo not drawn), the IC50 was found to be 7.7 µM in the assay on Trypanosoma cruzi [1] and 58.8 µM with Trypanosoma cruzi [2].

`Clc1ccccc1OCCOC1CCCCO1` (stereo not drawn) gave an Inhibition with Trypanosoma cruzi [3] of 22%. The same compound yielded an IC50 in the assay on Trypanosoma cruzi [1] greater than 70 µM. Consider `C=CCc1cc(Oc2ccccc2)ccc1OCCSC#N`, for which the IC50 in the assay on Trypanosoma cruzi [1] was greater than 60 µM; with Trypanosoma cruzi [2] it was greater than 70 µM. For `O=C(NCCOc1ccc(Oc2ccccc2)cc1)C1CC1`, the inhibition at 70 µM with Trypanosoma cruzi [4] was found to be 31%. The compound also displayed an IC50 with Trypanosoma cruzi [1] greater than 70 µM. In the assay with Trypanosoma cruzi [1], `c1ccc(Oc2ccc(OCCSc3ccccc3)cc2)cc1` gave an IC50 of 62.1 µM. `Cc1ccc(C)c(OCCOC2CCCCO2)c1` (stereo not drawn) came in with an Inhibition in the assay on Trypanosoma cruzi [3] of 15%. Moreover, the IC50 in the assay with Trypanosoma cruzi [1] is greater than 70 µM.

As for `c1ccc(Nc2ccc(OCCOC3CCCCO3)cc2)cc1` (stereo not drawn), 31.4 µM corresponded to half-maximal inhibition in the assay with Trypanosoma cruzi [1] (IC50).

In the case of `[O-][S+](c1ccccc1)c1ccc(OCCOC2CCCCO2)cc1` (stereo not drawn), the concentration for half-maximal inhibition (IC50) with Trypanosoma cruzi [1] was greater than 70 µM. In turn, `[N-]=[N+]=NCC(O)COc1ccc(Oc2ccccc2)cc1` (stereo not drawn) returned an IC50 in the assay with Trypanosoma cruzi [1] greater than 70 µM. Take `Cc1ccc(OCCOC2CCCCO2)cc1` (stereo not drawn): in the assay with Trypanosoma cruzi [3], the Inhibition was determined as 11%. In addition, the IC50 in the assay with Trypanosoma cruzi [1] was greater than 70 µM.

On to `C=CCSC(=S)NCCOc1ccc(Oc2ccccc2)cc1`, for which the IC50 was 33.3 µM in the assay on Trypanosoma cruzi [1] and greater than 70 µM in the assay with Trypanosoma cruzi [2]. `C[S@+]([O-])CCCCN=C=S` [L-SULFORAPHANE] showed an IC50 in the assay with Trypanosoma cruzi [1] of 102 µM.

Compound `N#CSCCOc1ccc2c(c1)[nH]c1ccccc12` came in with an IC50 in the assay on Trypanosoma cruzi [1] of 10.3 µM. Consider `CC(=O)N1CCN(c2ccc(OCC3COC(Cn4ccnc4)(c4ccc(Cl)cc4Cl)O3)cc2)CC1` (stereo not drawn) [KETOCONAZOLE], for which the Inhibition in the assay on Trypanosoma cruzi [5] is recorded as 18%. On to `Cc1cccc(C)c1OCCSC#N`, for which the IC50 was 13.3 µM in the assay on Trypanosoma cruzi [1] and greater than 70 µM with Trypanosoma cruzi [2]. In turn, `Cc1cc(C)cc(OCCSC#N)c1` yielded an IC50 in the assay with Trypanosoma cruzi [1] of 19.3 µM. For `CS/C(S)=N/CCOc1ccc(Oc2ccccc2)cc1`, the values for the IC50 in the assay with Trypanosoma cruzi [1] and in the assay on Trypanosoma cruzi [2] were 45.6 µM and 27.4 µM, respectively. Regarding `N#CSCCOc1ccc(Nc2ccccc2)cc1`, the Inhibition in the assay on Trypanosoma cruzi [6] amounted to 10%. Besides, the IC50 in the assay with Trypanosoma cruzi [1] was 3.3 µM; with Trypanosoma cruzi [2], 41.1 µM. Turning to `Cc1ccc(S(=O)(=O)c2cc(Oc3ccccc3)ccc2OCCSC#N)cc1`, in the assay with Trypanosoma cruzi [1], inhibition was half-maximal at 4.7 µM (IC50). As for `C[S+]([O-])CCCCN=C=S` (stereo not drawn) [SULFORAPHANE], the values for the concentration for half-maximal inhibition (IC50) with Trypanosoma cruzi [1] and in the assay with Trypanosoma cruzi [7] were greater than 120 µM and 15 µM, respectively. `Cc1ccccc1OCCOC1CCCCO1` (stereo not drawn): in the assay on Trypanosoma cruzi [1], the IC50 is greater than 70 µM. On to `N#CSCCOc1ccccc1I`, for which the IC50 with Trypanosoma cruzi [1] is 18.5 µM; in the assay on Trypanosoma cruzi [2], greater than 70 µM. The compound `Cc1ccc(OCCOC2CCCCO2)c(C)c1` (stereo not drawn) came in with an IC50 in the assay on Trypanosoma cruzi [1] greater than 70 µM.

In the assay on Trypanosoma cruzi [1], `Cc1ccc(OCCSC#N)cc1` had an IC50 of 12.1 µM. In turn, `O=C=NCCOc1ccc(Oc2ccccc2)cc1` showed an Inhibition in the assay with Trypanosoma cruzi [8] of 28%. The compound also registered an IC50 with Trypanosoma cruzi [1] greater than 70 µM. In the assay on Trypanosoma cruzi [1], `C/C=C/c1cc(Oc2ccccc2)ccc1OCCOC1CCCCO1` (stereo not drawn) displayed an IC50 greater than 60 µM. Turning to `S=C=NCCOc1ccc(Oc2ccccc2)cc1`, the half-inhibitory concentration (IC50) in the assay with Trypanosoma cruzi [1] was determined as 15.9 µM; with Trypanosoma cruzi [2] it was 46.7 µM. In the case of `N#CSCCOc1ccccc1Br`, in the assay with Trypanosoma cruzi [1], half-maximal inhibition (IC50) required 20.2 µM.

As to `C/C=C/c1cc(Oc2ccccc2)ccc1OCCSC#N`, the IC50 turned out to be 6.8 µM in the assay with Trypanosoma cruzi [1] and 14 µM with Trypanosoma cruzi [2]. For the compound `Cc1cc(C)cc(OCCOC2CCCCO2)c1` (stereo not drawn), the IC50 in the assay with Trypanosoma cruzi [1] is greater than 70 µM.

Compound `Ic1ccccc1OCCOC1CCCCO1` (stereo not drawn) came in with an Inhibition with Trypanosoma cruzi [3] of 20%. Further, in the assay with Trypanosoma cruzi [1], the IC50 is greater than 60 µM. In the case of `S=C(NCCOc1ccc(Oc2ccccc2)cc1)SCc1ccccc1`, the IC50 in the assay with Trypanosoma cruzi [1] was 32.2 µM; in the assay with Trypanosoma cruzi [2] it was greater than 70 µM. Turning to `Cc1ccc(S(=O)(=O)c2cc(Oc3ccccc3)ccc2OCCOC2CCCCO2)cc1` (stereo not drawn), the IC50 in the assay on Trypanosoma cruzi [1] is greater than 70 µM. The compound `Cc1cccc(OCCSC#N)c1C` showed an IC50 in the assay with Trypanosoma cruzi [1] of 14.8 µM.

Turning to `N#CSCCOc1ccccc1Cl`, the midpoint of inhibition in the assay with Trypanosoma cruzi [1], the IC50, lay at 11.4 µM. In turn, `N#CSCCOc1ccccc1` yielded an IC50 with Trypanosoma cruzi [1] of 16.8 µM. Turning to `CSCCOc1ccc(Oc2ccccc2)cc1`, in the assay on Trypanosoma cruzi [3], the Inhibition was 18%. Further, the IC50 with Trypanosoma cruzi [1] was greater than 100 µM.

In the assay with Trypanosoma cruzi [1], `c1ccc(Cn2c3ccccc3c3ccc(OCCOC4CCCCO4)cc32)cc1` (stereo not drawn) came in with a half-maximal inhibitory concentration (IC50) greater than 70 µM. Consider `c1ccc(CSCCOc2ccc(Oc3ccccc3)cc2)cc1`, for which the Inhibition in the assay on Trypanosoma cruzi [3] was determined as 41%. Moreover, the IC50 in the assay with Trypanosoma cruzi [1] is greater than 60 µM. The compound `Cc1ccccc1OCCSC#N` registered an IC50 in the assay with Trypanosoma cruzi [1] of 16.4 µM. Same read-out and setting: then `Cc1ccc(C)c(OCCSC#N)c1`, with 14.5 µM; and `Cc1cccc(C)c1OCCOC1CCCCO1` (stereo not drawn), with greater than 70 µM; and `Cc1cccc(OCCOC2CCCCO2)c1C` (stereo not drawn), with greater than 70 µM. `c1ccc(Oc2ccc(OCC3CN3)cc2)cc1` (stereo not drawn): in the assay on Trypanosoma cruzi [1], the IC50 is 41.5 µM. The compound `C=CCc1cc(Oc2ccccc2)ccc1OCCOC1CCCCO1` (stereo not drawn) displayed an IC50 in the assay with Trypanosoma cruzi [1] greater than 60 µM. On to `Cc1ccc(OCCSC#N)c(C)c1`, for which the IC50 in the assay on Trypanosoma cruzi [1] was 18.8 µM; in the assay with Trypanosoma cruzi [2] it was 5 µM. In the case of `CC(C)(C)/N=C(\S)NCCOc1ccc(Oc2ccccc2)cc1`, the concentration for half-maximal inhibition (IC50) in the assay with Trypanosoma cruzi [1] amounted to 40.3 µM.
